Data on five molecules can be found in publication PMC6072216 (MedChemComm, 2017).

Data set [1] has as its system MDA-MB-231 breast cancer cells. In words: MTS cell proliferation/viability assay, MDA-MB-231. Format: cell-based, Human. Conditions: for antiproliferative activity (in words): MDA-MB-231, 50 μM, 48 hours, MTS. The essentials:
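MDA-MB-231 cells cultured in DMEM with 10% FBS and 1% penicillin/streptomycin at 37 °C, 5% CO2; seeded at 7 × 10^3 per well. Serum removed after 24 h, then test compound at 1–50 μM in DMSO (max 0.1%) for 48 h, with a solvent-only control. MTS reagent 4 h at 37 °C, OD 550 nm. Blank-subtracted values normalised to DMSO (100%); triplicates; IC50 by nonlinear regression.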

The subject of data set [2] is MCF-7 breast cancer cells. Put plainly: MTS cell proliferation assay, MCF-7. Conditions: MCF-7, highest concentration tested 50 μM, 48 h. Format: cell-based, human. The essentials:
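MCF-7 cells seeded at 7 × 10^3 per well; serum withdrawn after 24 h, then exposed 48 h to test compound at 10–50 μM in DMSO (max 0.1%), with a solvent-only control. MTS reagent added; absorbance read at 550 nm after 4 h at 37 °C. Blank-subtracted values normalised to DMSO control (100%); triplicates.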
(In general: Tetrazolium assays rely on reduction of a dye to a coloured formazan, in cell work by metabolically active cells.)

Another data set concerns MDA-MB-231 cells. Put plainly: Annexin V-FITC/PI apoptosis assay by flow cytometry. Type of data set: cell-based, Human. The settings on record: 48 hours. The essentials:
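MDA-MB-231 cells seeded at 1 × 10^5 per well in 6-well plates; 24 h after serum removal, exposed to test compound (20–40 μM) for 48 h against a 0.1% DMSO control. Trypsinised, washed in cold PBS, stained with Annexin V-FITC and PI (50 μg mL–1) in binding buffer for 20 min in the dark at 0 °C. Flow cytometry gated viable, early-apoptotic, late-apoptotic and necrotic fractions. 3 independent experiments; one-way ANOVA with Fisher's PLSD.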
(Flow cytometry measures light scatter and fluorescence of single cells or particles in a stream.)

The next data set concerns VERO cells. In words: Cytotoxicity against GFP-expressing VERO cells. Type of data set: cell-based, African Green Monkey. Conditions: 50 μg mL^–1 (158 μM for 2c, 139 μM for 3), 4 days.
In data set [3] the test system is leukaemia, colon, renal and melanoma cancer cell lines. In words: NCI anti-cancer screen, summary over cell line groups. Type of data set: cell-based. Conditions: read-out: IC50 values.

SMILES strings stand for the structures. Some results are limits rather than exact numbers.

In the case of `C[C@]1(NC(=O)CCl)C2CC[C@@]3(C)N=C(CCl)C1CC3C2` (stereo partly drawn) [Compound 2c, Exo-11-chloroacetamido-4,endo-11-dimethyl-2-chloromethyl-3-azatricyclo[5.3.1.0^4,9]undec-2-ene], the MDA-MB-231 cell viability in data set [1] (at 20 μM) is recorded as 90 % of control. Besides, the “antiproliferative activity (in words)” value in data set [2] is recorded as “no antiproliferative activities”. Further, the “increase of population of cells in early apoptosis” value in the data set with MDA-MB-231 cells (20 μM) is on record as 21%; with MDA-MB-231 cells (40 μM), 31%. Also, in the data set with VERO cells, the “reduction of VERO cell viability” value is 84 % of control.

Take `COC(=O)/C=C1\C(=O)C=C2C3CC4CC(CCC4(C)N21)C3(C)NC(C)=O` (stereo not shown) [Compound 3]: the “reduction of VERO cell viability” value with VERO cells was 77 % of control. Besides, the 50% inhibitory concentration (IC50) in data set [3] was below 10 µM.

For the molecule `CC(=O)N[C@@]1(C)C2CC[C@@]3(C)N=C(CCl)C1CC3C2` (stereo partly drawn) [Compound 8, Exo-11-acetamido-4,endo-11-dimethyl-2-chloromethyl-3-azatricyclo[5.3.1.0^4,9]undec-2-ene], in data set [1], the “antiproliferative activity (in words)” value was “lack of activity”.

In the case of `CC(=O)N[C@@]1(C)C2CC[C@@]3(C)N[C@@H](CCl)C1CC3C2` (stereo partly drawn) [Compound 9, Exo-11-acetamido-4,endo-11-dimethyl-2-chloromethyl-3-azatricyclo[5.3.1.0^4,9]undecane], the “antiproliferative activity (in words)” value in data set [1] was “lack of activity”.

In the case of `COC(=O)C[C@H]1C(=O)C=C2C3CC4CC(CC[C@@]4(C)N21)[C@]3(C)NC(C)=O` (stereo partly drawn) [Compound 10, Methyl(E)-[exo-11-acetylamino-9α,endo-11-dimethyl-2-oxo-1,2,4,5,5α,6,7,8,9,9α-decahydro-4,7-methanopyrrolo[1,2-a]-quinolin-1-ylidane]ethanoate], the “antiproliferative activity (in words)” value in data set [1] is “lack of activity”.

By IC50 is commonly meant the concentration that gives 50% inhibition.
